Data on two molecules can be found in ChEMBL document CHEMBL2407075, “Sulphonamido-quinoxalines: search for anticancer agent” (Eur J Med Chem, 2013).

Common to all, as to assay type: functional
The subject of test [1] is SK-MEL-2. Put plainly: Growth inhibition of human SK-MEL-2 cells assessed as cell growth at 10^-4 M after 48 hrs by sulforhodamine B assay. Particulars: SK-MEL-2, 48 h, read-out: Activity. (In general: The SRB assay estimates cell density from bound dye.)
The test system of test [2] is CCRF-CEM. Kind of test: Growth inhibition of human CCRF-CEM cells assessed as cell growth at 10^-4 M after 48 hrs by sulforhodamine B assay. Particulars: read-out: Activity.
Test [3] concerns SK-MEL-2. Put plainly: Growth inhibition of human SK-MEL-2 cells assessed as cell growth at 10^-5 M after 48 hrs by sulforhodamine B assay. To be noted: SK-MEL-2, 48 h, read-out: Activity.
Test [4] concerns CCRF-CEM. Kind of test: Growth inhibition of human CCRF-CEM cells assessed as cell growth at 10^-5 M after 48 hrs by sulforhodamine B assay. To be noted: read-out: Activity.
The test system of test [5] is SK-MEL-2. Kind of test: Growth inhibition of human SK-MEL-2 cells assessed as cell growth at 10^-6 M after 48 hrs by sulforhodamine B assay. Particulars: SK-MEL-2, 48 h, read-out: Activity.
For another test, the system named is HCT-15. Put plainly: Growth inhibition of human HCT15 cells assessed as cell growth at 10^-6 M after 48 hrs by sulforhodamine B assay. To be noted: HCT-15, 48 h, read-out: Activity.
Test [6] concerns CCRF-CEM. Kind of test: Growth inhibition of human CCRF-CEM cells assessed as cell growth at 10^-6 M after 48 hrs by sulforhodamine B assay. Particulars: read-out: Activity.
In test [7] the test system is SK-MEL-2. Put plainly: Growth inhibition of human SK-MEL-2 cells assessed as cell growth at 10^-7 M after 48 hrs by sulforhodamine B assay. To be noted: SK-MEL-2, 48 h, read-out: Activity.
In the next test the test system is SK-MEL-28. Put plainly: Growth inhibition of human SK-MEL-28 cells assessed as cell growth at 10^-7 M after 48 hrs by sulforhodamine B assay. Particulars: SK-MEL-28, 48 h, read-out: Activity.
For test [8], the system named is CCRF-CEM. Put plainly: Growth inhibition of human CCRF-CEM cells assessed as cell growth at 10^-7 M after 48 hrs by sulforhodamine B assay. Particulars: read-out: Activity.
For test [9], the system named is CCRF-CEM. Kind of test: Growth inhibition of human CCRF-CEM cells assessed as cell growth at 10^-8 M after 48 hrs by sulforhodamine B assay. Particulars: read-out: Activity.
The subject of a further test is LOX IMVI. Put plainly: Growth inhibition of human LOXIMVI cells after 48 hrs by sulforhodamine B assay. The method in brief:
(§1)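 Adherent cells in RPMI 1640 with 5% FBS and 2 mM L-glutamine were plated at 5000–40,000 cells/well and grown 24 h. Five concentrations (0.01–100 µM, DMSO stock) were added for 48 h at 37 °C. Cells were fixed with cold TCA (10% final) and stained with SRB, read at 515 nm. GI50 came from log concentration–growth curves against time-zero and control plates.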

The test system of test [10] is CCRF-CEM. Put plainly: Growth inhibition of human CCRF-CEM cells after 48 hrs by sulforhodamine B assay. Particulars: read-out: LC50 (the source's name). The method in brief: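 Leukemia suspension cells in RPMI 1640 with 5% FBS and 2 mM L-glutamine were plated at 5000–40,000 cells/well and grown 24 h. Five concentrations (0.01–100 µM) were given for 48 h at 37 °C. Settled cells were fixed with 80% TCA (16% final) and SRB-stained, read at 515 nm. GI50 came from dose–response curves against time-zero and control plates.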

Another test concerns MDA-MB-231. Put plainly: Growth inhibition of human MDA-MB-231 cells after 48 hrs by sulforhodamine B assay. Particulars: MDA-MB-231, 48 h.
The subject of a further test is SK-MEL-5. Put plainly: Growth inhibition of human SK-MEL-5 cells after 48 hrs by sulforhodamine B assay. To be noted: SK-MEL-5, 48 h.
Another test concerns SF-295. Put plainly: Growth inhibition of human SF295 cells after 48 hrs by sulforhodamine B assay. Particulars: SF-295, 48 h. The method in brief: as §1
Another test concerns HT-29. Put plainly: Growth inhibition of human HT-29 cells after 48 hrs by sulforhodamine B assay. Particulars: HT-29, 48 h. The method in brief: as §1
Where [11] appears, read: read-out: LC50 (the source's name).

The TGI is the concentration at which net growth stops. Read a high TGI as lower sensitivity of the cells. A word on the GI50: it is the concentration that inhibits growth by half. Low values mean greater sensitivity of the cells, high ones lower sensitivity of the cells.

`O=S(=O)(Nc1ccc(Cl)cc1)c1ccc2nc(-c3ccccc3)c(-c3ccccc3)nc2c1`: the growth at 100 µM in the test on SK-MEL-2 [1] was determined as 69%; with CCRF-CEM [2], 64%. Moreover, the growth at 10 µM in the test with SK-MEL-2 [3] was -56%; in the test on CCRF-CEM [4], -40%. The growth at 1 µM is 99% in the test on SK-MEL-2 [5], 87% in the test with HCT-15 and 79% in the test with CCRF-CEM [6]. Besides, the growth at 0.1 µM was determined as 99% with SK-MEL-2 [7], 96% with SK-MEL-28 and 91% in the test with CCRF-CEM [8]. The growth at 0.01 µM in the test on CCRF-CEM [9] came out at 88%. In the test on LOX IMVI, this molecule displayed a TGI above 100000 nM. The CC50 in the test with LOX IMVI (setting [11]) and in the test on CCRF-CEM [10] was above 100000 nM in each case.

With `O=S(=O)(Nc1ccccn1)c1ccc2nc(-c3ccccc3)c(-c3ccccc3)nc2c1`, the GI50 in the test with MDA-MB-231 was determined as 1820 nM; in the test on SK-MEL-5, 1460 nM; in the test with SF-295, 1870 nM; in the test with HT-29, 1780 nM. Besides, the CC50 is 100000 nM in the test on SF-295 (setting [11]) and above 100000 nM in the test with HT-29 (setting [11]).
